Where two headings read alike, the source gives them in different places.
Experiments:
[1] = Study A: caffeine clearance in smokers and nonsmokers; format: in vivo, human; details: for Caffeine plasma clearance CL/F: 200 mg oral caffeine, geometric mean
Method in brief: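 A 200 mg oral caffeine capsule was given on day 6 after an overnight fast of ≥10 h, with a methylxanthine-free diet for ≥1 week before and during the study. Plasma caffeine and paraxanthine were sampled predose and at 0.5–12 h. LC-MS/MS, LLOQ 20 ng/mL. Noncompartmental CL/F. ANOVA on ln-transformed data with cohort as fixed effect; smoker/nonsmoker geometric means.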

[2] = Study B; format: in vivo, human; details: for AUC(0-inf) / Cmax / Vd/F / half-life / Tmax: male, human, plasma; for Cmax / Vd/F / half-life / CL/F: geometric mean (geometric CV%); for Vd/F: Vz/F; for Tmax: median (minimum, maximum)
[3] = cited from earlier work
[4] = Study B safety assessment; format: in vivo, human
Method in brief: (§1)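 Safety was monitored by adverse-event reporting, physical examination, vital signs, 12-lead ECG and clinical laboratory tests. Concomitant medications and AEs were recorded from signing of the consent form until a follow-up safety telephone call. SAEs made known within 28 days after the last investigational dose were also recorded, as were later SAEs suspected to be related.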

[5] = test system: CYP3A4; details: in vitro; earlier data, no reference given; cited from earlier work
[6] = cited from earlier work; remark: listed apart in the source
[7] = Study A; format: in vivo, human; details: for Cmax / Vd/F / half-life / Tmax: male, human, plasma, oral, 4 mg; for Cmax / Vd/F / half-life / CL/F: geometric mean (geometric CV%); for Vd/F: Vz/F; for Tmax: median (minimum, maximum)
[8] = test system: CYP2C19; details: in vitro; earlier data, no reference given; cited from earlier work
[9] = Study A safety assessment; format: in vivo, human
Method in brief: as §1

[10] = test system: CYP1A2; details: in vitro; earlier data, no reference given; cited from earlier work
[11] = healthy adult men; cited from earlier work
[12] = test system: CYP2D6; details: in vitro; earlier data, no reference given; cited from earlier work
[13] = oral, 4 mg, pomalidomide 4 mg administered alone
[14] = oral, 4 mg, pomalidomide 4 mg administered with fluvoxamine
[15] = with fluvoxamine compared with alone
[16] = multiple dose, 0.5- to 2-mg dose range
[17] = smokers compared with nonsmokers

With `Cn1c(=O)c2c(ncn2C)n(C)c1=O` [caffeine] the “Caffeine plasma clearance CL/F” value ([1]; nonsmokers (cohort B)) was 5.3 L/h, the “Caffeine plasma clearance CL/F” value ([1]; smokers (cohort A)) was 9.9 L/h and the “Caffeine clearance, fold higher in smokers than in nonsmokers” value ([1]; smokers versus nonsmokers) was “approximately 2 fold”.
With `Nc1cccc2c1C(=O)N(C1CCC(=O)NC1=O)C2=O` (stereo not shown) [pomalidomide] the AUC(0-inf) ([2]; oral) was 1190 ng·h/mL, the AUC(0-inf) ([2]; oral, 4 mg) was 526 ng·h/mL and the Cmax [2, 13] was 49.2 ng/mL. It also gave a Cmax [2, 14] of 59.5 ng/mL, a Vd/F [2, 13] of 65.4 L and a Vd/F [2, 14] of 64 L. It also gave a half-life ([2]; oral, 4 mg, t1/2, pomalidomide 4 mg administered alone) of 6 h, a half-life ([2]; oral, 4 mg, t1/2, pomalidomide 4 mg administered with fluvoxamine) of 13.1 h and a Tmax [2, 13] of 3 h. For the same compound, the Tmax [2, 14] was 4.5 h, the AUC(0-inf) ([2]; po, 4 mg) was 526 ng·h/mL and the CL/F ([2]; pomalidomide 4 mg administered alone) was 7.6 L/h. For the same compound, the CL/F ([2]; pomalidomide 4 mg administered with fluvoxamine) was 3.4 L/h, the “Increase of AUC0-inf” value [2, 15] was 125.1% and the “Increase of Cmax” value [2, 15] was 23.7%. The “Ratio (%) of geometric means, AUC0-inf” value ([2]; with fluvoxamine versus alone) was 225.1%, the “Ratio (%) of geometric means, Cmax” value ([2]; with fluvoxamine versus alone) was 123.7% and the “Change in pomalidomide exposure (in words)” value ([3]; coadministration of ketoconazole) was “mild increase in pomalidomide exposure that was not considered clinically relevant”. For the same compound, the “Change in mean pomalidomide exposure (in words)” value ([3]; concomitant fluvoxamine and ketoconazole, healthy men) was “approximately doubled”, the t1/2 ([3]; prior drug interaction study) was 6.1 h and the “Increase of total drug exposure” value ([3]; single 4-mg dose with CYP3A inhibitor ketoconazole versus alone) was 18.8%. The “Increase of total drug exposure” value ([3]; single 4-mg dose with ketoconazole + fluvoxamine versus alone) was 145.7%, the Safety and tolerability ([4]; single oral 4 mg pomalidomide coadministered with multiple oral 50-mg doses of fluvoxamine, healthy male subjects) was “safe and well tolerated” and the “Deaths, SAEs, or TEAEs leading to discontinuation” value ([4]; study B) was “No deaths, SAEs, or TEAEs leading to discontinuation were reported”. For the same compound, the “TEAEs related to the study drug” value ([4]; study B) was “No subject reported at least 1 TEAE related to the study drug”, the “Subjects reporting TEAEs” value ([4]; study B overall, 1 of 15 subjects) was 6.7% and the “Metabolism by CYP enzyme” value [5] was “capable of metabolizing pomalidomide”. For the same compound, the “mean apparent terminal half-life (t1/2)” value [6] was “approximately 7.5 hours”, the “Accumulation (AUC and Cmax)” value [6, 16] was “less than 14.0%” and the “Time to steady state” value [6, 16] was at most 3 days. For the same compound, the “Dose proportionality of systemic exposure (AUC)” value ([6]; single dose up to 50 mg) was “approximately dose‐proportional”, the Cmax ([7]; nonsmokers) was 56.3 ng/mL and the Cmax ([7]; smokers) was 64.4 ng/mL. It also gave a Vd/F ([7]; nonsmokers) of 65.8 L, a Vd/F ([7]; smokers) of 59.7 L and a half-life ([7]; t1/2, nonsmokers) of 7.8 h. The half-life ([7]; t1/2, smokers) was 4.8 h, the Tmax ([7]; nonsmokers) was 3 h and the Tmax ([7]; smokers) was 1.8 h. For the same compound, the CL/F ([7]; nonsmokers) was 5.8 L/h, the CL/F ([7]; nonsmokers, listed as Pomalidomide) was 5.8 (19.6) L/h and the “Decrease of AUC0-inf (lower in smokers)” value [7, 17] was 32.3%. The “Increase of Cmax (higher in smokers)” value [7, 17] was 14.4%, the “Ratio (%) of geometric means, AUC0-inf” value ([7]; smokers/nonsmokers) was 67.7% and the “Ratio (%) of geometric means, Cmax” value ([7]; smokers/nonsmokers) was 114.4%. The CL/F ([7]; smokers) was 8.6 L/h, the CL/F ([7]; smokers, listed as Pomalidomide) was 8.6 (32.5) L/h and the “Metabolism by CYP enzyme” value [8] was “to a minor extent”. For the same compound, the “Difference in incidence of TEAEs between smokers and nonsmokers” value ([9]; only TEAEs that occurred after pomalidomide dosing) was “no difference”, the Safety and tolerability ([9]; single oral dose of 4 mg in healthy male smokers and nonsmokers ≥ 40 to ≤ 80 years old) was “safe and well tolerated” and the Deaths ([9]; study A) was “no deaths”. For the same compound, the “Number of TEAEs suspected of being related to the study drug” value ([9]; study A) was 22, the “SAEs or severe TEAEs” value ([9]; study A) was “No subject experienced an SAE or severe TEAE” and the “Number of TEAEs reported” value ([9]; study A overall) was 37. For the same compound, the “Subjects reporting TEAEs suspected of being related to the study drug” value ([9]; study A, 12 subjects) was 21.8%, the “Number of TEAEs of moderate severity” value ([9]; study A, all presyncope, not considered related to the study drug) was 3 and the “Metabolism by CYP enzyme” value [10] was “capable of metabolizing pomalidomide”. The “Fraction of the dose excreted in urine as unchanged drug” value [11] was < 5.0 % of the administered dose, the “Renal excretion of pomalidomide-related material” value [11] was ~73.0 % of the administered dose and the “Correlation between caffeine clearance and pomalidomide clearance” value ([1]; in vivo, study A) was “good correlation”. For the same compound, the “Metabolism by CYP enzyme” value [12] was “to a minor extent”.
